Test results from ChEMBL document CHEMBL1140875, “DNA photocleavage by porphyrin-polyamine conjugates” (Bioorg Med Chem, 2009).
Activity calls are given as the source filed them. The calls are words filed in the database; no cut-off is given here.

Assays:
Escherichia coli [1] = test: Induction of DNA photocleavage activity in Escherichia coli pBR322 plasmid assessed as supercoiled DNA form at 10 uM after 90 mins irradiation at 2.5 mW/cm2 by gel electrophoresis
Outline: (§1)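 Supercoiled pBR322 (0.25 µg in 10 µL) in 3 mM Tris–HCl, 0.3 mM EDTA, pH 8.0 at 25 °C, with 10 µM porphyrin. White light at 2.5 mW/cm2 from an 18 W lamp 4 cm away, for 15–120 min. Controls without porphyrin and/or without light. Products run on 0.7% non-denaturing agarose, SYBRsafe stain, transilluminator at 312 nm. Supercoiled, nicked and linear forms quantified as %.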

[2] = Photostability assessed as residual absorbance at 2.5 mW/cm2 irradiation for 45 mins; assay type: physicochemical; details: read-out: Stability
Escherichia coli [3] = test: Induction of DNA photocleavage activity in Escherichia coli pBR322 plasmid assessed as nicked DNA form at 10 uM after 60 mins irradiation at 2.5 mW/cm2 by gel electrophoresis in presence of sodium azide
Outline: (§2)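 pBR322 (0.25 µg) in 3 mM Tris–HCl, 0.3 mM EDTA, pH 8.0 with 10 µM porphyrin, irradiated 60 min in the presence of 100 mM sodium azide (singlet oxygen quencher) or 100 mM mannitol (hydroxyl radical scavenger). Controls without porphyrin, ± irradiation, with each additive. Read-out by agarose gel electrophoresis.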

Escherichia coli [4] = test: Induction of DNA photocleavage activity in Escherichia coli pBR322 plasmid assessed as supercoiled DNA form at 10 uM after 60 mins irradiation at 2.5 mW/cm2 by gel electrophoresis in presence of mannitol; outline: as §2
Escherichia coli [5] = test: Induction of DNA photocleavage activity in Escherichia coli pBR322 plasmid assessed as supercoiled DNA form at 10 uM after 30 mins irradiation at 2.5 mW/cm2 by gel electrophoresis; outline: as §1
Escherichia coli [6] = test: Induction of DNA photocleavage activity in Escherichia coli pBR322 plasmid assessed as supercoiled DNA form at 10 uM after 60 mins irradiation at 2.5 mW/cm2 by gel electrophoresis in presence of sodium azide; outline: as §2
Escherichia coli [7] = test: Induction of DNA photocleavage activity in Escherichia coli pBR322 plasmid at 10 uM after irradiation for 2 hrs by gel electrophoresis
Escherichia coli [8] = test: Induction of DNA photocleavage activity in Escherichia coli pBR322 plasmid assessed as nicked DNA form at 10 uM after 120 mins irradiation at 2.5 mW/cm2 by gel electrophoresis; outline: as §1
[9] = Photostability assessed as residual absorbance at 2.5 mW/cm2 irradiation for 15 mins; assay type: physicochemical; details: read-out: Stability
[10] = Photostability assessed as residual absorbance at 2.5 mW/cm2 irradiation for 30 mins; assay type: physicochemical; details: read-out: Stability
Escherichia coli [11] = test: Induction of DNA photocleavage activity in Escherichia coli pBR322 plasmid assessed as supercoiled DNA form at 10 uM by gel electrophoresis
[12] = Lipophilicity, log P of the compound; assay type: physicochemical; details: octanol/water
Outline: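 1-Octanol/water partition at 25 °C with equal 3 mL phases and dye at 300 µM. Mixture vortexed and centrifuged. Aqueous and organic aliquots each diluted into MeOH, and dye concentration in each phase measured by absorption spectroscopy.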

[13] = Photostability assessed as residual absorbance at 2.5 mW/cm2 irradiation for 60 mins; assay type: physicochemical; details: read-out: Stability
Escherichia coli [14] = test: Induction of DNA photocleavage activity in Escherichia coli pBR322 plasmid assessed as nicked DNA form at 10 uM after 15 mins irradiation at 2.5 mW/cm2 by gel electrophoresis; outline: as §1
Escherichia coli [15] = test: Induction of DNA photocleavage activity in Escherichia coli pBR322 plasmid assessed as nicked DNA form at 10 uM after 30 mins irradiation at 2.5 mW/cm2 by gel electrophoresis; outline: as §1
Escherichia coli [16] = test: Induction of DNA photocleavage activity in Escherichia coli pBR322 plasmid assessed as nicked DNA form at 10 uM after 90 mins irradiation at 2.5 mW/cm2 by gel electrophoresis; outline: as §1
Escherichia coli [17] = test: Induction of DNA photocleavage activity in Escherichia coli pBR322 plasmid assessed as linear DNA form at 10 uM after 120 mins irradiation at 2.5 mW/cm2 by gel electrophoresis; outline: as §1
Escherichia coli [18] = test: Induction of DNA photocleavage activity in Escherichia coli pBR322 plasmid assessed as supercoiled DNA form at 10 uM after 15 mins irradiation at 2.5 mW/cm2 by gel electrophoresis; outline: as §1
Escherichia coli [19] = test: Induction of DNA photocleavage activity in Escherichia coli pBR322 plasmid assessed as supercoiled DNA form at 10 uM after 120 mins irradiation at 2.5 mW/cm2 by gel electrophoresis; outline: as §1
Escherichia coli [20] = test: Induction of DNA photocleavage activity in Escherichia coli pBR322 plasmid assessed as linear DNA form at 10 uM after 90 mins irradiation at 2.5 mW/cm2 by gel electrophoresis; outline: as §1
Escherichia coli [21] = test: Induction of DNA photocleavage activity in Escherichia coli pBR322 plasmid assessed as nicked DNA form at 10 uM after 60 mins irradiation at 2.5 mW/cm2 by gel electrophoresis in presence of mannitol; outline: as §2
DNA = test: Binding affinity to calf thymus DNA at 4 uM in phosphate buffer of pH 7.4 by UV-vis spectroscopy; assay type: nucleic-acid assay; details: Bos taurus
Outline: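 Porphyrin held at 4 × 10^-6 M in PBS pH 7.4 and read by UV–vis at the Soret maximum. Calf thymus DNA titrated in at base-pair concentrations from 1.2 × 10^-6 to 1.2 × 10^-5 M, base pair/porphyrin ratio 0.2 to 3. Change in the Soret band followed.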

Escherichia coli [22] = test: Induction of DNA photocleavage activity in Escherichia coli pBR322 plasmid assessed as nicked DNA form at 10 uM by gel electrophoresis; outline: as §1
[23] = Induction of singlet oxygen production at 1 uM after irradiation at 10 mW/cm2 in presence of 1,3-diphenylisobenzofuran; assay type: physicochemical
Outline: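 Photosensitizer at 10^-6 M with DPBF at 6 × 10^-5 M in DMF/H2O (9/1). Illuminated at room temperature for 30 min with two 30 W white bulbs, 10 mW/cm2. DPBF absorbance decay read at 415 nm every 3 min.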

Escherichia coli [24] = test: Induction of DNA photocleavage activity in Escherichia coli pBR322 plasmid assessed as nicked DNA form at 10 uM after 60 mins irradiation at 2.5 mW/cm2 by gel electrophoresis; outline: as §1
Escherichia coli [25] = test: Induction of DNA photocleavage activity in Escherichia coli pBR322 plasmid assessed as supercoiled DNA form at 10 uM after 60 mins irradiation at 2.5 mW/cm2 by gel electrophoresis; outline: as §1
Escherichia coli [26] = test: Induction of DNA photocleavage activity in Escherichia coli pBR322 plasmid assessed as linear DNA form at 10 uM after 60 mins irradiation at 2.5 mW/cm2 by gel electrophoresis; outline: as §1

With `C=CC1=C(C)c2cc3[nH]c(cc4nc(cc5[nH]c(cc1n2)c(C)c5CCC(=O)NCCCCC(=O)N(CCCN)CCCCNCCCN)C(CCC(=O)NCCCCC(=O)N(CCCN)CCCCNCCCN)=C4C)c(C)c3C=C` the Activity (Escherichia coli [1]) was 1%, the remaining at 0.75 h [2] was 100% and the Activity (Escherichia coli [3]) was 49%. For the same molecule, the Activity (Escherichia coli [4]) was 32%, the Activity (Escherichia coli [5]) was 26% and the Activity (Escherichia coli [6]) was 51%. For the same molecule, the Activity (Escherichia coli [7]) was “Active”, the Activity (Escherichia coli [8]) was 97% and the remaining at 0.25 h [9] was 100%. It also gave a remaining at 0.5 h [10] of 100%, an Activity (Escherichia coli [11]) of 81% and a logP [12] of -0.51. For the same molecule, the remaining at 1 h [13] was 97%, the Activity (Escherichia coli [14]) was 55% and the Activity (Escherichia coli [15]) was 74%. The Activity (Escherichia coli [16]) was 97%, the Activity (Escherichia coli [17]) was 2% and the Activity (Escherichia coli [18]) was 45%. It also gave an Activity (Escherichia coli [19]) of 1%, an Activity (Escherichia coli [20]) of 2% and an Activity (Escherichia coli [21]) of 68%. The Activity (DNA) was “Active”, the Activity (Escherichia coli [22]) was 34% and the Activity [23] was “Active”. It also gave an Activity (Escherichia coli [24]) of 93% and an Activity (Escherichia coli [25]) of 7%.

For `C=CC1=C(C)c2cc3[nH]c(cc4nc(cc5[nH]c(cc1n2)c(C)c5CCC(=O)NCCCCC(=O)N(CCCN)CCCCN)C(CCC(=O)NCCCCC(=O)N(CCCN)CCCCN)=C4C)c(C)c3C=C`, the Activity (Escherichia coli [1]) was 12%, the remaining at 0.75 h [2] was 98% and the Activity (Escherichia coli [3]) was 42%. The Activity (Escherichia coli [4]) was 42%, the Activity (Escherichia coli [5]) was 36% and the Activity (Escherichia coli [6]) was 58%. For the same molecule, the Activity (Escherichia coli [7]) was “Active”, the Activity (Escherichia coli [8]) was 90% and the remaining at 0.25 h [9] was 100%. The remaining at 0.5 h [10] was 99%, the Activity (Escherichia coli [11]) was 78% and the logP [12] was -0.12. It also gave a remaining at 1 h [13] of 97%, an Activity (Escherichia coli [14]) of 54% and an Activity (Escherichia coli [15]) of 64%. It also gave an Activity (Escherichia coli [16]) of 84%, an Activity (Escherichia coli [17]) of 4% and an Activity (Escherichia coli [18]) of 46%. For the same molecule, the Activity (Escherichia coli [19]) was 5%, the Activity (Escherichia coli [20]) was 4% and the Activity (Escherichia coli [21]) was 58%. For the same molecule, the Activity (DNA) was “Active”, the Activity (Escherichia coli [22]) was 36% and the Activity [23] was “Active”. For the same molecule, the Activity (Escherichia coli [24]) was 78% and the Activity (Escherichia coli [25]) was 22%.

With `NCCCCN(CCCN)C(=O)CCCCNC(=O)c1ccc(-c2c3nc(c(-c4ccc(C(=O)NCCCCC(=O)N(CCCN)CCCCN)cc4)c4ccc([nH]4)c(-c4ccc(C(=O)NCCCCC(=O)N(CCCN)CCCCN)cc4)c4nc(c(-c5ccc(C(=O)NCCCCC(=O)N(CCCN)CCCCN)cc5)c5ccc2[nH]5)C=C4)C=C3)cc1` the Activity (Escherichia coli [1]) was 43%, the remaining at 0.75 h [2] was 98% and the Activity (Escherichia coli [5]) was 64%. It also gave an Activity (Escherichia coli [8]) of 51%, an Activity (Escherichia coli [26]) of 2% and a remaining at 0.25 h [9] of 100%. The remaining at 0.5 h [10] was 99%, the Activity (Escherichia coli [11]) was 84% and the logP [12] was -2.02. The remaining at 1 h [13] was 97%, the Activity (Escherichia coli [14]) was 28% and the Activity (Escherichia coli [15]) was 36%. For the same molecule, the Activity (Escherichia coli [16]) was 50%, the Activity (Escherichia coli [17]) was 10% and the Activity (Escherichia coli [18]) was 72%. The Activity (Escherichia coli [19]) was 39%, the Activity (Escherichia coli [20]) was 7% and the Activity (DNA) was “Active”. The Activity (Escherichia coli [22]) was 16%, the Activity [23] was “Active” and the Activity (Escherichia coli [24]) was 39%. For the same molecule, the Activity (Escherichia coli [25]) was 59%.
